According to ChEMBL document CHEMBL1821697, “Design and synthesis of brain penetrant selective JNK inhibitors with improved pharmacokinetic properties for the prevention of neurodegeneration” (Bioorg Med Chem Lett, 2011):

Experiments:
[1] = AUC in mouse brain at 1 mg/kg, iv; type: ADME, organism-based; parameters: dose 1 mg/kg, route intravenous
Outline: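 Mice were dosed intravenously at 1 mg/kg. Brain exposure was expressed as AUC (ng h/mL) alongside the brain/plasma ratio.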

[2] = Solubility of the compound in Hank's buffered salt solution at 20 mM at pH 7.4 after 1 hr; type: physicochemical
[3] = Ratio of drug level in brain to plasma in mouse at 1 mg/kg, iv; type: ADME, organism-based; parameters: dose 1 mg/kg, route intravenous; details: read-out: BPR
Outline: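 Single intravenous dose of 1 mg/kg in mice. Brain exposure was reported as brain AUC (ng h/mL), together with the brain-to-plasma ratio.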

[4] = Oxidative metabolic stability in rat liver microsomes assessed as compound remaining at 1 uM after 30 mins; type: ADME, Microsome; details: read-out: Stability
Outline: (§1)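 Test compound was incubated with mouse, rat or human liver microsomes for 30 min. The read-out is percent of parent compound remaining.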

[5] = Oxidative metabolic stability in human liver microsomes assessed as compound remaining at 1 uM after 30 mins; type: ADME, Microsome; details: read-out: Stability; outline: as §1
MDR1 = assay: Efflux ratio of permeability across MDCK2 expressing MDR1 at 5 uM after 120 mins by LC/MS/MS method; type: ADME, Canis lupus familiaris, MDCK-II; details: dog, MDCK-MDR1
[6] = Apparent permeability from apical to basolateral side of MDCK2 cells at 5 uM after 120 mins by LC/MS/MS method; type: ADME, cell-based, Canis lupus familiaris, MDCK-II; details: dog, MDCK
Rattus norvegicus [7] = assay: Oral bioavailability in rat at 2 mg/kg; type: ADME, organism-based; details: in vivo
Outline: (§2)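 Rats received an oral dose of 2 mg/kg. Plasma AUC is reported in nmol h/mL. Oral bioavailability (F%) was calculated against a 1 mg/kg intravenous dose.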

[8] = biological target: Mitogen-activated protein kinase 1 (Homo sapiens, UniProt P28482); assay: Inhibition of recombinant ERK2 using Ser383 of Elk-1 as substrate preincubated for 15 mins measured after 60 mins by TR-FRET assay
[9] = biological target: Mitogen-activated protein kinase 8 (Homo sapiens, UniProt P45983); assay: Inhibition of recombinant JNK1 using ser73 of c-jun as substrate preincubated for 15 mins measured after 60 mins by TR-FRET assay
Outline: (§3)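 Recombinant JNK enzyme assay run at 10 µM ATP. IC50 values are means of at least three experiments.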

Rattus norvegicus [10] = assay: AUC in rat at 2 mg/kg, po; type: ADME, organism-based, Plasma; parameters: dose 2 mg/kg, route oral; details: in vivo; outline: as §2
[11] = biological target: Mitogen-activated protein kinase 14 (Homo sapiens, UniProt Q16539); assay: Inhibition of recombinant p38alpha Thr69/71 of ATF-2 as substrate preincubated for 15 mins measured after 60 mins by TR-FRET assay
[12] = Oxidative metabolic stability in mouse liver microsomes assessed as compound remaining at 1 uM after 30 mins; type: ADME, Microsome; details: read-out: Stability; outline: as §1
[13] = biological target: Mitogen-activated protein kinase 10 (Homo sapiens, UniProt P53779); assay: Inhibition of recombinant JNK3 using ser73 of c-jun as substrate preincubated for 15 mins measured after 60 mins by TR-FRET assay; outline: as §3
[14] = Half life in rat at 1 mg/kg, iv; type: ADME, organism-based; parameters: dose 1 mg/kg, route intravenous; details: in vivo
Outline: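 Rats were given a single intravenous dose of 1 mg/kg. Half-life is reported in min, together with clearance (mL/h/kg).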

[15] = biological target: Mitogen-activated protein kinase 9 (Homo sapiens, UniProt P45984); assay: Inhibition of recombinant JNK2 using ser73 of c-jun as substrate preincubated for 15 mins measured after 60 mins by TR-FRET assay; outline: as §3
Sequence of Mitogen-activated protein kinase 9 (P45984 whole entry): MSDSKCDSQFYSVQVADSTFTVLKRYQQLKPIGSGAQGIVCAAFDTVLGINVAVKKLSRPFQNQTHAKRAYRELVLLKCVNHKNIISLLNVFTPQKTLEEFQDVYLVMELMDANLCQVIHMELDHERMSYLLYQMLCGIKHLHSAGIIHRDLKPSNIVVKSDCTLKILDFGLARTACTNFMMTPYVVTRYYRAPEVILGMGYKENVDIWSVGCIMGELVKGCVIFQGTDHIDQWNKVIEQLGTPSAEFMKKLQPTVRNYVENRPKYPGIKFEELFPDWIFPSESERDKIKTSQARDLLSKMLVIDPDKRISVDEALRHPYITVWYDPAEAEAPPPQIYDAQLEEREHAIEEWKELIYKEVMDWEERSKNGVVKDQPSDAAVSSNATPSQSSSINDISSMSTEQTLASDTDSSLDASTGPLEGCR

Sequence of Mitogen-activated protein kinase 14 (Q16539 whole entry): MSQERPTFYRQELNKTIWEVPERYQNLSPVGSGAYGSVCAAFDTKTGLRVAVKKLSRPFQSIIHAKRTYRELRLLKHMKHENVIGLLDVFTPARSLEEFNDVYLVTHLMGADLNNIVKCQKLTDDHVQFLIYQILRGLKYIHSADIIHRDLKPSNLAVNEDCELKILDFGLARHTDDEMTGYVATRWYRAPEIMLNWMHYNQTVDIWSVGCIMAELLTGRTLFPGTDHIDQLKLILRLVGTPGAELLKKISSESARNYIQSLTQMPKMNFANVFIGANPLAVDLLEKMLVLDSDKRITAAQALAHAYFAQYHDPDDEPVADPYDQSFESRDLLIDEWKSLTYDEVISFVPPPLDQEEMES
Sequence of Mitogen-activated protein kinase 8 (P45983 whole entry): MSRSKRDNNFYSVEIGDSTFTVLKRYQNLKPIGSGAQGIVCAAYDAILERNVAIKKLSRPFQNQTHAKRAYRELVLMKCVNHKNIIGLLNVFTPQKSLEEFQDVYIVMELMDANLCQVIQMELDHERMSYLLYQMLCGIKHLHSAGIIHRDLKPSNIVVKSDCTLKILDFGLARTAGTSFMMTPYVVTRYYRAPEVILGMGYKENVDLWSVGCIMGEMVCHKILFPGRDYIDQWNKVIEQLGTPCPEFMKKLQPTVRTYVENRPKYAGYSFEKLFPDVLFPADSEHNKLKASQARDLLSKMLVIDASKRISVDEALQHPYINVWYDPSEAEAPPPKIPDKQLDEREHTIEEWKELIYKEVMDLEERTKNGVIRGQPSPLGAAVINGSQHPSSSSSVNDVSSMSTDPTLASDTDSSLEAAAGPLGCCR
Sequence of Mitogen-activated protein kinase 1 (P28482 whole entry): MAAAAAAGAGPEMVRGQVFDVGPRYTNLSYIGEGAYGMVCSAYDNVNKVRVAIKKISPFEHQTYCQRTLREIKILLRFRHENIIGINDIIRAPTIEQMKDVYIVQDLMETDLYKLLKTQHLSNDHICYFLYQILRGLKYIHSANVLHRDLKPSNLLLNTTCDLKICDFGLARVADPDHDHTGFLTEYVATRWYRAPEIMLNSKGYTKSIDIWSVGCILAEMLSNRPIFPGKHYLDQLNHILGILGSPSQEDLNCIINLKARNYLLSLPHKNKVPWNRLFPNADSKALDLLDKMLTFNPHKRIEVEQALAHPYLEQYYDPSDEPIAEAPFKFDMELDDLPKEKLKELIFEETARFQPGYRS
Sequence of Mitogen-activated protein kinase 10 (P53779 whole entry): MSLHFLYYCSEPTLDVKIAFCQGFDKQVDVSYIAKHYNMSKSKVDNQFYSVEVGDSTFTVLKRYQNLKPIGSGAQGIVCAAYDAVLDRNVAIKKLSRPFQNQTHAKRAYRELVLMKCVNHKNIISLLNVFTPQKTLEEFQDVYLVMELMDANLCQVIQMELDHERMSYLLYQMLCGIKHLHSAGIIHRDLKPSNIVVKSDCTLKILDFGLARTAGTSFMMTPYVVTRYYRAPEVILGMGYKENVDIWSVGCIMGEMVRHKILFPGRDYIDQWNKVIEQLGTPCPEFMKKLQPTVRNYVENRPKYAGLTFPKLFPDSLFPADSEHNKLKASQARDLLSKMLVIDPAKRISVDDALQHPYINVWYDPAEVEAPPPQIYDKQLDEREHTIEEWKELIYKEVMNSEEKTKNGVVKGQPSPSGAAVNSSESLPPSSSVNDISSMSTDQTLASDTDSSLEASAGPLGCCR

O=C(Cc1cccc2cnccc12)Nc1scc(Cl)c1-c1ncn[nH]1
AUC [1]: 88 ng·h/mL
solubility at 1 h, 20000 µM [2]: 25 µM
Kp [3]: 0.4
remaining at 0.5 h, 1 µM [4]: 9%

O=C(CN1C(=O)CCc2ncccc21)Nc1scc(Br)c1-c1ncn[nH]1
AUC [1]: 35 ng·h/mL
remaining at 0.5 h, 1 µM [5]: 83%
Kp [3]: 0.24
efflux ratio at 2 h, 5 µM (MDR1): 1.8
Papp A→B at 2 h, 5 µM [6]: 36.8 ×10⁻⁶ cm/s
F (Rattus norvegicus [7]): 91%
IC50 [8]: > 500 nM
IC50 [9]: 9 nM
remaining at 0.5 h, 1 µM [4]: 50%
AUC (Rattus norvegicus [10]): 2720 ng·h/mL
IC50 [11]: > 50000 nM
remaining at 0.5 h, 1 µM [12]: 55%
IC50 [13]: 14 nM
half-life [14]: 2.5 min
IC50 [15]: 32 nM

N#Cc1csc(NC(=O)CN2C(=O)CCc3ccccc32)c1-c1ncn[nH]1
solubility at 1 h, 20000 µM [2]: 95 µM
remaining at 0.5 h, 1 µM [4]: 0%

O=C(Cn1c(=O)ccc2cc(F)c(F)cc21)Nc1scc(Br)c1-c1ncn[nH]1
AUC [1]: 160 ng·h/mL
remaining at 0.5 h, 1 µM [5]: 38%
Kp [3]: 1.4
efflux ratio at 2 h, 5 µM (MDR1): 0.68
Papp A→B at 2 h, 5 µM [6]: 8.31 ×10⁻⁶ cm/s
F (Rattus norvegicus [7]): 40%
IC50 [8]: > 50000 nM
IC50 [9]: 3 nM
remaining at 0.5 h, 1 µM [4]: 9%
AUC (Rattus norvegicus [10]): 571 ng·h/mL
IC50 [11]: > 50000 nM
remaining at 0.5 h, 1 µM [12]: 14%
IC50 [13]: 5 nM
half-life [14]: 2.3 min
IC50 [15]: 15 nM
